A selection: hits, their analogues and other compounds. The true share with any hit is near 1.5%.
ERAP1 HTS inh = human ERAP1 aminopeptidase inhibitors, primary screen, biochemical, single point, plate reader; AID 652197, 2013; hit rate 0.15% among 340,000; Endoplasmic reticulum aminopeptidase 1 (Homo sapiens), Q9NZ08; inhibition, % at 10.7 µM; recombinant ERAP1, Leu-AMC fluorescence, 60 min;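 active = mean replicate inhibition of at least 30%, or all replicates individually reaching that 30% level; inactive = mean below 30% and not every replicate reaching it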;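 also: 0% = neutral control wells and 100% = L-leucinethiol positive control wells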
S100A4 MyoIIA = inhibitors of S100A4-myosin IIA peptide binding, primary screen, biochemical, fluorescence polarization, TAMRA-MyoIIA peptide. AID 652163, 2013. hit rate 0.14% among 360,000. Protein S100-A4 (Homo sapiens), P26447. inhibition, % at 10.7 µM;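 active = mean inhibition of at least 70% across replicates, with every replicate also reaching that level; inconclusive = mean inhibition reaches 70% but some replicates fall short; inactive = mean inhibition below 70%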
Target sequence (P26447 whole entry, looked up): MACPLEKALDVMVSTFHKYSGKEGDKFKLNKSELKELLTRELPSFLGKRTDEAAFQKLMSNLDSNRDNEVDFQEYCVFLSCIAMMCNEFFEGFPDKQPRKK
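incubation = readout 5 min after mixing, signal stable up to 60 min | system = S100A4 monomer protein | buffer or medium = HEPES pH 7.2 with CaCl2, KCl, NaCl, DTT, Triton | benchmarks = neutral control DMSO, positive control TFP | also added = fluorescent myosin IIA peptide, 5 nM | compound dosing = one concentration per compound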
MLL AF4-AF9 inh = inhibitors of AF4 peptide binding to AF9, primary screen, biochemical, AlphaScreen, biotin-AF4 peptide, FLAG-AF9, single point; Protein AF-9 (Homo sapiens), P42568; inhibition, % at 10 µM; hit rate 0.47% among 350,000; AID 651704, 2012;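 active = every replicate reaching a set inhibition limit, whatever the replicate mean, cut at about 25% in these data; inconclusive = mean inhibition reaches that limit but some replicates miss it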;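 also: 0% = plate neutral control median and 100% = total signal loss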
GSIS activator = GLuc luminescence reporter in INS-1E cells, primary screen for activators of glucose-dependent secretion of insulin; INS-1E GLuc reporter insulin secretion, 2-3 h; activation, % at 16.6 µM; hit rate 0.61% among 370,000;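 active = lowest replicate activation of at least 40%, so every replicate reaches that level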;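 also: 0% = median of neutral control wells and 100% = median of IBMX positive control wells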
RAD52 inh = RAD52 DNA annealing inhibitors, primary screen, biochemical, FRET, single point, set 2; DNA repair protein RAD52 homolog (Homo sapiens), P43351; recombinant RAD52 DNA annealing, FRET fluorescence; inhibition, % at 18.7 µM; hit rate 0.46% among 360,000; AID 651710, 2012;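 active = every replicate showing at least 50% inhibition; inconclusive = mean inhibition at least 50% but not in every replicate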
Target sequence (P43351 whole entry, looked up): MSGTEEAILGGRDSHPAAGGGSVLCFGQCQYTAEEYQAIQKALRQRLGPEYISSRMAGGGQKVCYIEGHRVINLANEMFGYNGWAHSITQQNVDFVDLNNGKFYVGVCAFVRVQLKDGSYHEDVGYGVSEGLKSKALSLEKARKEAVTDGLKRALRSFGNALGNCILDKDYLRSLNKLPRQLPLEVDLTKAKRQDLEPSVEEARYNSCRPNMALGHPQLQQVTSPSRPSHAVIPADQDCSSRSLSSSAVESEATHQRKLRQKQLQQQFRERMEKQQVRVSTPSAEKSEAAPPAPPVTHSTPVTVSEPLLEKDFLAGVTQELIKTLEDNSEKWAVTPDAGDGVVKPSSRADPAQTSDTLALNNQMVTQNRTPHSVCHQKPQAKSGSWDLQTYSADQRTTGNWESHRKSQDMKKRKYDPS
The depositor's hits bear a star; i = inactive; u = inconclusive; x = no result given; ! = not active in a repeat.

SMILES	ERAP1 HTS inh	S100A4 MyoIIA	MLL AF4-AF9 inh	GSIS activator	RAD52 inh
C[C@@H]1CN([C@H](C)CO)C(=O)c2cc(NC(=O)Cc3ccccc3)ccc2O[C@@H]1CN(C)Cc1ccc(Oc2ccccc2)cc1	0	-12	1	-23	-39
COc1cccc(-c2ccc([C@H]3[C@H]4CN(C(=O)c5ccc(F)cc5)CCCCN4[C@H]3CO)cc2)c1	0	7	-6	-24	-8
CN(C)N1C(N)=C(C#N)C(c2ccc3c(c2)OCO3)C2=C1CCCC2=O (stereo not given)	6	-13	26*	82	-6
C[C@@H]1CN([C@H](C)CO)C(=O)c2cc(NS(=O)(=O)c3ccc(Cl)cc3)ccc2O[C@@H](C)CCCCO[C@H]1CN(C)Cc1ccc2c(c1)OCO2	1	3	14	-1	52*!
COCC(=O)N1[C@H](CO)[C@@H](c2ccccc2)C12CN(C(=O)Cc1ccccn1)C2	2	97*	-4	34	i
COc1ccc2c(c1)C(C)=CC(C)(C)N2S(=O)(=O)c1ccc(C)cc1	0	-4	4	-5	-15
CC(=O)N(C)C[C@@H]1Oc2c(NC(=O)NC(C)C)cccc2C(=O)N(C)C[C@@H]1C	x	x	x	13	x
C[C@@H]1CN([C@@H](C)CO)C(=O)c2cc(C#Cc3cccc(F)c3)cnc2O[C@H]1CN(C)Cc1ccccn1	-1	-14	-7	14	-26
C[C@H](NC(=O)C[C@H]1CC[C@H]2[C@@H](COC[C@@H](O)CN2C(=O)Nc2ccccc2)O1)c1ccccc1	-2	4	-2	6	10
COc1ccc2c3c([nH]c2c1)[C@H](CO)N(C(=O)c1ccc(F)cc1)CC31CN(C(=O)CC2CC2)C1	0	-11	-2	-1	11
C=CCNCC(=O)N1N=C(c2ccc3ccccc3c2)CC1c1ccc(OC)cc1 (stereo not given)	4	1	20	-22	25
O=C(N1CCCCC1)C1(c2ccccc2)CCCCC1	-5	-3	-3	x	6
CN1c2ccc(-c3cccc(C#N)c3)cc2[C@H]2[C@H](CCN2S(=O)(=O)c2ccccc2F)[C@H]1CO	4	123*	5	-17	-8
Cc1nnc(C)c2c(C)n(C(c3ccccc3)c3ccccc3)c(C)c12	-3	-82	30*	4	2
O=C(Nc1cc(C(F)(F)F)ccc1N1CCOCC1)C1=NN(c2ccccc2)C(=O)CC1	-3	-2	11	-13	-10
CC(=O)Nc1ccc(S(=O)(=O)NC2=C(N3CCN(c4ccc(F)cc4)CC3)C(=O)c3ccccc3C2=O)cc1	-1	-6	45*	-16	-7
C=CCOc1ccc(/C=C2\SC(=S)N(C(C(=O)O)c3ccccc3)C2=O)cc1 (stereo not given)	34*	-17	-1	-9	-25
COc1ccc(-c2cnc(N)nc2-c2ccc(OC)cc2)cc1	-2	-16	1	52*	-6
COc1ccc2c3c(n(C)c2c1)[C@H](CO)NCC31CCN(C(C)=O)CC1	x	x	-3	-4	x
COc1ccc(C(=O)N/N=C/c2ccc(OC)c(COc3ccccc3)c2)cc1	3	0	-1	-2	1
C[C@H]1CCCCO[C@H](CN(C)C(=O)Nc2ccc(F)cc2)[C@@H](C)CN([C@@H](C)CO)C(=O)c2cc(NC(=O)Nc3ccc4c(c3)OCO4)ccc2O1	3	-9	32*!	15	-14
COc1ccc(C(=O)Cc2ccccc2)cc1OC	x	x	x	29	x
Cc1cccc(C)c1OCC(=O)N=Nc1c(O)[nH]c2ccc(Br)cc12	x	x	x	51*	x
O=C1N[C@@H](Cc2ccccc2)COCc2cnnn2CC[C@H]1Cc1cccc(F)c1	x	x	x	8	x
COc1ccc2c3c([nH]c2c1)[C@@H](CO)NCC31CN(Cc2ccccc2F)C1	x	x	8	4	x
SMILES	ERAP1 HTS inh	S100A4 MyoIIA	MLL AF4-AF9 inh	GSIS activator	RAD52 inh
CN1CCC(N(C)S(=O)(=O)c2ccc(NC(=O)COc3cccc(Cl)c3)cc2)CC1	-6	-5	5	64*	-5
Cc1nnc2ccc(N3CCCCC3)nn12	-2	0	-1	-5	-9
Cc1ccc(OCCNC(=O)C2CCCCC2)cc1	-2	u	-2	2	-9
OCc1nnc2c3ccccc3c(-c3ccccc3)nn12	-2	0	4	41*	-2
CC(=O)Nc1ccc(OCC[n+]2cccc(C(N)=O)c2)cc1	-3	-2	0	3	2
CC(C)CC#Cc1cnc2c(c1)C(=O)N([C@H](C)CO)C[C@H](C)[C@@H](CN(C)C(=O)c1cnccn1)O2	1	-6	1	-1	-5
O=C(Nc1ccccc1)N1CCCCN2[C@H](CO)[C@H](c3ccc(C#Cc4ccccn4)cc3)[C@H]2C1	2	91*	5	-10	-8
C[C@@H]1CN([C@H](C)CO)C(=O)Cc2cc(NC(=O)Nc3ccc4c(c3)OCO4)ccc2O[C@@H]1CN(C)CC1CCCCC1	1	10	7	-14	20
CC=Cc1ccc2n(c1=O)C[C@H]1[C@H](CO)[C@@H](C(=O)NCc3ccccn3)[C@@H]2N1CCC (mixture of isomers)	-1	39	0	0	96*
CN(C)C(=O)c1ccc(-c2ccc([C@@H]3[C@H]4CN(S(C)(=O)=O)CCCCN4[C@H]3CO)cc2)cc1	3	-9	-8	18	-4
CCCCc1c(-c2ccccc2)ncn1CCc1ccccc1OC	1	-4	5	38	18
Cc1ccccc1C[n+]1cccc2ccccc21	-6	-3	50*	4	-11
O=S(=O)(c1ccc(Cl)cc1)N1CCN(Cc2ccncc2)CC1	1	2	-2	1	-4
Cc1ccccc1S(=O)(=O)N1CCCCN2[C@H](CO)[C@H](c3ccc(-c4ccccc4)cc3)[C@H]2C1	5	-3	0	x	73*
Cc1cccc(S(=O)(=O)N2C[C@@H]3N[C@H](C2)C3c2ccc(-c3ccccc3F)cc2)c1 (stereo not given in full)	0	3	-1	81*!	80*!
N#Cc1cccc(-c2ccc3c(c2)[C@@H]2[C@@H](CCN2C(=O)c2ccncc2)[C@@H](CO)N3)c1	1	98*	-4	20	-96
CCOc1ccc(CCNS(=O)(=O)c2c(C)nc3scc(C)n3c2=O)cc1OCC	-1	3	-1	52*	-6
